We go through 18 molecules from ChEMBL document CHEMBL4038304, “Chiral Indolylarylsulfone Non-Nucleoside Reverse Transcriptase Inhibitors as New Potent and Broad Spectrum Anti-HIV-1 Agents” (J Med Chem, 2017).

Bounds are passed on as bounds.

For data set [1], the system named is Human immunodeficiency virus 1. Briefly: Antiviral activity against HIV1 harboring reverse transcriptase Y181C mutant infected in human […] cells assessed as protection against virus-induced cytopathic effect measured on day 5 post infection by MTT assay. The settings on record: Human immunodeficiency virus 1, 120 h. The class given is functional, cell-based. Background: Protection from cytopathic effect is a common read-out in antiviral testing.

Data set [2] has as its system Human immunodeficiency virus 1. The data set can be described thus: Antiviral activity against HIV1 harboring reverse transcriptase K103N mutant infected in human […] cells assessed as protection against virus-induced cytopathic effect measured on day 5 post infection by MTT assay. The settings on record: Human immunodeficiency virus 1, 120 h. The class given is functional, cell-based.

Data set [3] is described as follows: Cytotoxicity against human MT4 cells assessed as cell viability by MTT assay. The class given is cell-based. Put shortly: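 Uninfected MT-4 cells scored for viability by MTT. […] Values are means of two to three independent experiments, each run in triplicate.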
A general note: Tetrazolium assays rely on reduction of a dye to a coloured formazan, in cell work by metabolically active cells.

The test system of data set [4] is Human immunodeficiency virus 1. Briefly: Ratio of EC50 for HIV-1 harboring reverse transcriptase K103N/[…] double mutant infected in human MT4 cells to EC50 for HIV1 NL4-3 infected in human MT4 cells. The class given is functional. The procedure, abridged: (§1)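 Fold change calculated as EC50 against the stated resistant mutant HIV-1 strain divided by EC50 against wild-type NL4-3. Both EC50s come from MTT read-out of virus-induced death in MT-4 cells, mean of two to three independent experiments each in triplicate.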

Data set [5] in a line: Selectivity index, ratio of CC50 for human MT4 cells to EC50 for HIV1 NL4-3 infected in human MT4 cells. To be noted: read-out: Ratio CC50/EC50. The class given is toxicity, cell-based. Put shortly:
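SI computed as CC50/EC50, using the MTT-based CC50 in uninfected MT-4 cells and the MTT-based EC50 against HIV-1 NL4-3-induced cell death in MT-4 cells. Experiments were run in triplicate, two to three times.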

Data set [6] relates to Human immunodeficiency virus 1. Briefly: Ratio of EC50 for HIV-1 harboring reverse transcriptase K103N mutant infected in human MT4 cells to EC50 for HIV1 NL4-3 infected in human MT4 cells. The class given is functional. The procedure, abridged:
as §1

The subject of data set [7] is Human immunodeficiency virus 1. Briefly: Antiviral activity against HIV1 NL4-3 infected in human […] cells assessed as protection against virus-induced cytopathic effect measured on day 5 post infection by MTT assay. The class given is functional, cell-based. The settings on record: Human immunodeficiency virus 1, NL4-3, 120 h. The procedure, abridged:
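Values are means of two to three independent experiments, each run in triplicate. The lowest detectable concentration is reported where activity fell below the assay limit.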

The test system of data set [8] is Human immunodeficiency virus 1. The data set can be described thus: Antiviral activity against HIV1 harboring reverse transcriptase K103N /[…] double mutant infected in human […] cells assessed as protection against virus-induced cytopathic effect measured on day 5 post infection by MTT assay. The class given is functional, cell-based. The settings on record: Human immunodeficiency virus 1, 120 h.

Data set [9] deals with Human immunodeficiency virus 1. Briefly: Ratio of EC50 for HIV-1 harboring reverse transcriptase Y181C mutant infected in human MT4 cells to EC50 for HIV1 NL4-3 infected in human MT4 cells. The class given is functional. The procedure, abridged: as §1
The subject of data set [10] is Human immunodeficiency virus 1. Briefly: Ratio of EC50 for HIV-1 harboring reverse transcriptase Y188L mutant infected in human MT4 cells to EC50 for HIV1 NL4-3 infected in human MT4 cells. The class given is functional. Put shortly: as §1
Data set [11] concerns Human immunodeficiency virus 1. Briefly: Antiviral activity against HIV1 harboring reverse transcriptase Y188L mutant infected in human […] cells assessed as protection against virus-induced cytopathic effect measured on day 5 post infection by MTT assay. The settings on record: Human immunodeficiency virus 1, 120 h. The class given is functional, cell-based.

The term EC50 denotes the concentration giving half of the maximal effect. Usually CC50 stands for the concentration giving 50% cytotoxicity. Take `Cc1cc(C)cc(S(=O)(=O)c2c(C(=O)NC(C)C(=O)NC(C)c3ccncc3)[nH]c3ccc(Cl)cc23)c1` (racemic): the EC50 was 167 nM in [1]; 7.4 nM in [2]; 0.6 nM in data set [7]; above 36500 nM in data set [8]; 12900 nM in [11]. The CC50 in data set [3] amounted to 21900 nM. The “Ratio EC50” value in data set [4] is above 60805; in data set [6] it was 12; in data set [9], 278; in data set [10] it was 21488. Further, in data set [5], the selectivity ratio was above 36500.
In the case of `Cc1ccnc2c1NC(=O)c1cccnc1N2C1CC1` [NEVIRAPINE], the EC50 in data set [1] was above 3760 nM; in [2], above 3760 nM; in data set [7], 112 nM; in [8] it was above 3760 nM; in data set [11], above 3760 nM. Also, the CC50 in [3] was above 18800 nM.
With `Cc1cc(C)cc(S(=O)(=O)c2c(C(=O)NC(C)c3ccccc3F)[nH]c3ccc(Cl)cc23)c1` (racemic), the EC50 in data set [1] is 103 nM; in [2] it was 0.7 nM; in data set [7] it was 0.7 nM; in [8], 3960 nM; in data set [11], 969 nM. Also, in data set [3], the CC50 is above 51500 nM. The “Ratio EC50” value in data set [4] was above 5656; in [6], 1; in [9] it was above 147; in data set [10], above 1384. In addition, the selectivity ratio in [5] was above 73600.
For the molecule `Cc1cc(C)cc(S(=O)(=O)c2c(C(=O)NCC(=O)NCc3ccccc3F)[nH]c3ccc(Cl)cc23)c1`, the EC50 in data set [1] is 1.3 nM; in data set [2], 1330 nM; in data set [7], 0.6 nM; in data set [8] it was above 47300 nM; in data set [11], 6160 nM. The CC50 in [3] was above 47300 nM. The “Ratio EC50” value in [4] was above 72248; in data set [6], 1894; in data set [9], 1.9; in [10], 10258. In addition, in [5], the selectivity ratio was above 78900.
On to `Cc1cc(C)cc(S(=O)(=O)c2c(C(=O)NC(C)C(=O)NCc3ccncn3)[nH]c3ccc(Cl)cc23)c1` (racemic), for which the EC50 was determined as 0.6 nM in data set [1]; 0.6 nM in [2]; 0.6 nM in data set [7]; 798 nM in [8]; 760 nM in data set [11]. The CC50 in data set [3] was 28100 nM. Moreover, the “Ratio EC50” value in data set [4] was above 1330; in data set [6], 1; in data set [9] it was 1; in data set [10], above 1267. For the same molecule, the selectivity ratio in [5] was above 46800.
Regarding `Cc1cc(C)cc(S(=O)(=O)c2c(C(=O)NC(C)C(=O)NC(C)c3ccccc3F)[nH]c3ccc(Cl)cc23)c1` (racemic), the EC50 in data set [1] was 108 nM; in [2], 36 nM; in data set [7], 0.6 nM; in [8] it was 6470 nM; in data set [11], above 15200 nM. Moreover, the CC50 in data set [3] came out at 15200 nM. The “Ratio EC50” value in data set [4] was 10790; in data set [6] it was 60; in data set [9], 180; in [10], above 25387. Also, the selectivity ratio in [5] is above 25400.
As to `Cc1cc(C)cc(S(=O)(=O)c2c(C(=O)Nc3cc(C#N)ccn3)[nH]c3ccc(Cl)cc23)c1`, the EC50 was 2.2 nM in data set [1], 0.6 nM in data set [2], 0.6 nM in [7] and above 53800 nM in [8]. In data set [3], the CC50 was above 53800 nM. Besides, the “Ratio EC50” value in [4] is on record as above 89622; in [6] it was 1; in [9] it was 3.7. In [5], the selectivity ratio was above 89600.
With `Cc1cc(C)cc(S(=O)(=O)c2c(C(=O)NC(C)C(=O)NCc3ccccc3F)[nH]c3ccc(Cl)cc23)c1` (racemic), the EC50 in [1] was 93 nM; in data set [2], 26 nM; in data set [7], 0.6 nM; in [8], above 23300 nM; in data set [11], 4240 nM. The CC50 in [3] came out at 23300 nM. Further, the “Ratio EC50” value is above 38775 in data set [4], 43 in [6], 155 in data set [9] and 7067 in [10]. Also, the selectivity ratio in data set [5] amounted to 23300.
With `Cc1cc(C)cc(S(=O)(=O)c2c(C(=O)NC(C)C(=O)NCc3ccco3)[nH]c3ccc(Cl)cc23)c1` (racemic), the EC50 was 27 nM in data set [1]; 1.9 nM in [2]; 0.6 nM in [7]; 4510 nM in data set [8]; 2430 nM in data set [11]. In addition, in [3], the CC50 is 24200 nM. In addition, the “Ratio EC50” value in [4] was above 7521; in data set [6] it was 3; in [9], 45; in [10] it was 4053. In addition, in data set [5], the selectivity ratio is above 40400.
As to `Cc1cc(C)cc(S(=O)(=O)c2c(C(=O)NC(CF)c3ccccc3)[nH]c3ccc(Cl)cc23)c1` (racemic), the EC50 in data set [1] was 82 nM; in data set [2], 0.7 nM; in [7], 0.7 nM; in data set [8], 27300 nM. For the same molecule, the CC50 in data set [3] stood at 49200 nM. Moreover, the “Ratio EC50” value was found to be 39030 in [4], 1 in data set [6] and 117 in data set [9]. In addition, the selectivity ratio in data set [5] was above 70300.
Turning to `COc1cccc(F)c1CNC(=O)c1[nH]c2ccc(Cl)cc2c1S(=O)(=O)c1cc(C)cc(C)c1`, the EC50 came to 399 nM in data set [1], 0.6 nM in [2], 0.6 nM in [7] and 27700 nM in data set [8]. The CC50 in data set [3] is above 49900 nM. Besides, the “Ratio EC50” value in [4] is 46243; in data set [6] it was 1; in data set [9], 665. For the same molecule, the selectivity ratio in data set [5] is above 83200.
Turning to `Cc1cc(C)cc(S(=O)(=O)c2c(C(=O)NCC(=O)NCc3ccncc3)[nH]c3ccc(Cl)cc23)c1`, the EC50 is 20 nM in data set [1]; 190 nM in data set [2]; 0.2 nM in data set [7]; 6090 nM in data set [8]; 1400 nM in [11]. The cytotoxic concentration (CC50) in data set [3] was above 48900 nM. For the same molecule, the “Ratio EC50” value in data set [4] was 30430; in data set [9], 100. In addition, the selectivity ratio in data set [5] was above 245000.
With `Cc1cc(C)cc(S(=O)(=O)c2c(C(=O)NCC(=O)N[C@H](C)c3ccncc3)[nH]c3ccc(Cl)cc23)c1`, the EC50 in data set [1] came to 5.71 nM; in [2], 152 nM; in data set [7], 0.7 nM; in data set [8], 12200 nM; in [11], 3270 nM.
Turning to `Cc1cc(C)cc(S(=O)(=O)c2c(C(=O)NC(C)c3cc(F)cc(F)c3)[nH]c3ccc(Cl)cc23)c1` (racemic), the EC50 in data set [1] was 716 nM; in [2], 1.2 nM; in data set [7], 0.6 nM; in [8], above 49700 nM. In addition, the CC50 in [3] was above 49700 nM. Moreover, the figures for the “Ratio EC50” value in [4], in data set [6] and in [9] were above 82843, 2 and 1198, respectively. For the same molecule, in data set [5], the selectivity ratio is above 82800.
Take `Cc1cc(C)cc(S(=O)(=O)c2c(C(=O)NCC(=O)N[C@@H](C)c3ccncc3)[nH]c3ccc(Cl)cc23)c1`: the EC50 came to 2.5 nM in data set [1]; 438 nM in data set [2]; 0.7 nM in data set [7]; 4630 nM in [8]; 3050 nM in [11].
Turning to `Cc1cn([C@H]2C[C@H](N=[N+]=[N-])[C@@H](CO)O2)c(=O)[nH]c1=O` [ZIDOVUDINE], the EC50 in data set [1] was 6 nM; in data set [2], 16 nM; in data set [7] it was 3.7 nM; in [8], 16 nM; in data set [11], 33 nM. In [3], the CC50 is above 30600 nM. Also, in data set [5], the selectivity ratio was above 8270. Further, the “Ratio EC50” value in data set [6] worked out at 4.3; in data set [9], 1.6; in data set [10] it was 8.9.
On to `Cc1cc(C)cc(S(=O)(=O)c2c(C(=O)NCc3cccc(F)c3F)[nH]c3ccc(Cl)cc23)c1`, for which the EC50 in data set [1] is 2 nM; in data set [2], 0.7 nM; in [7], 0.7 nM; in data set [8], above 51100 nM. Also, the CC50 in [3] was above 51100 nM. Also, the figures for the “Ratio EC50” value in data set [4], in data set [6] and in [9] were above 73046, 1 and 2.9, respectively. For the same molecule, the selectivity ratio in data set [5] is above 73000.
As to `Cc1cc(C)cc(S(=O)(=O)c2c(C(=O)NC(c3ccc(Cl)cc3)C3CC3)[nH]c3ccc(Cl)cc23)c1` (racemic), the cytotoxic concentration (CC50) in data set [3] was above 47400 nM. Moreover, the selectivity ratio in data set [5] is above 359. Besides, in [7], the EC50 is 133 nM.
